Experiments:
Rattus norvegicus [1] = assay: In vivo maximum time required for clearance of compound after oral (po) administration at a dose of 10 mg/kg was measured in rats; type: ADME, organism-based; set-up: dose 10 mg/kg, route oral
Summary of the method: (§1)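 Male Sprague Dawley rats (~270), fasted overnight, received a single iv or oral dose in PEG400, 4% Tween 80/dextrose (60:40), three rats per route. Jugular/catheter blood was drawn predose and at 5, 15 and 30 min and 1, 2, 4, 6 and 24 h, and plasma was analysed by LC/MS/MS. Analysis was noncompartmental: Cmax/Tmax observed, AUC by linear trapezoidal rule, and F from dose-normalized oral/iv AUC.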

[2] = Total body clearance was evaluated for the compound after i.v. administration at a dose of 5 mg/kg was measured in rats; type: ADME, organism-based; set-up: dose 5 mg/kg, route intravenous; conditions: rat, in vivo, iv; summary of the method: as §1
Rattus norvegicus [3] = assay: In vivo area under curve was determined for the compound after oral (po) administration at a dose of 10 mg/kg in rats; type: ADME, organism-based; set-up: dose 10 mg/kg, route oral; summary of the method: as §1
Rattus norvegicus [4] = organism: Rattus norvegicus; assay: Metabolic rate for compound was observed in rat hepatocytes; type: ADME, Liver, Hepatocyte
Summary of the method: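 Compound at 1 μM was incubated with 10^6 rat hepatocytes in 1 mL Leibovitz's medium at 37 °C with shaking. Samples were taken at 0.5–90 min and quenched in ice-cold acetonitrile. Parent was quantified by LC/MS/MS, with hepatocyte-free controls and reference clearance drugs.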

Rattus norvegicus [5] = assay: Maximal concentration in male Sprague-Dawley rats after 5 mg/kg intravenous dose; type: ADME, organism-based; set-up: dose 5 mg/kg, route intravenous; conditions: in vivo; summary of the method: as §1
[6] = Steady-state volume of distribution was evaluated for the compound after i.v. administration at a dose of 5 mg/kg was measured in rats; type: ADME, organism-based; set-up: dose 5 mg/kg, route intravenous; conditions: rat, in vivo, iv, read-out: Vss; summary of the method: as §1
[7] = In vivo retention time was evaluated for the compound after i.v. administration at a dose of 5 mg/kg was measured in rats; type: ADME, organism-based; set-up: dose 5 mg/kg, route intravenous; conditions: rat, iv; summary of the method: as §1
Rattus norvegicus [8] = assay: In vivo half-life period for compound after i.v. administration at a dose of 5 mg/kg was measured in rats; type: ADME, organism-based; set-up: dose 5 mg/kg, route intravenous; conditions: iv; summary of the method: as §1
[9] = Oral bioavailability after oral (po) administration at a dose of 10 mg/kg was measured in rats; type: ADME, organism-based; conditions: rat, in vivo, read-out: Bioavailabiility; summary of the method: as §1
Casein kinase II = Casein kinase II (Homo sapiens, UniProt P19784+P67870+P68400); assay: Inhibition of Casein kinase 2; type: protein-complex assay
Summary of the method: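 33P-γ-ATP/ATP at 2Km, substrate 5Km, 1% DMSO, 3-fold dilutions from 10 μM, 30–90 min at room temperature. Phosphorylated substrate counted by SPA. Four-parameter logistic IC50, mean of at least two experiments.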

[10] = target: Cyclin-dependent kinase 5/CDK5 activator 1 (Homo sapiens, UniProt Q00535); assay: Inhibition of Cyclin-dependent kinase 5-p35nck5a; type: protein-complex assay
Chain of Cyclin-dependent kinase 5/CDK5 activator 1 (Q00535 whole entry): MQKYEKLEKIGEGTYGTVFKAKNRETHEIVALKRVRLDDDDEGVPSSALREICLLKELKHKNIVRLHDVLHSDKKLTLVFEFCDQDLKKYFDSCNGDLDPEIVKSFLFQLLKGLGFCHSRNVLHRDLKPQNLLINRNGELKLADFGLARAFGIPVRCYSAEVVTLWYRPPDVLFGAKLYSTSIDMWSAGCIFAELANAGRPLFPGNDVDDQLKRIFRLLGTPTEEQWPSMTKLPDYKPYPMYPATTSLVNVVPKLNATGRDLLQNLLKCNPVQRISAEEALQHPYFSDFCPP
Chain of Cyclin-dependent kinase 5/CDK5 activator 1 (Q15078 whole entry, further chain): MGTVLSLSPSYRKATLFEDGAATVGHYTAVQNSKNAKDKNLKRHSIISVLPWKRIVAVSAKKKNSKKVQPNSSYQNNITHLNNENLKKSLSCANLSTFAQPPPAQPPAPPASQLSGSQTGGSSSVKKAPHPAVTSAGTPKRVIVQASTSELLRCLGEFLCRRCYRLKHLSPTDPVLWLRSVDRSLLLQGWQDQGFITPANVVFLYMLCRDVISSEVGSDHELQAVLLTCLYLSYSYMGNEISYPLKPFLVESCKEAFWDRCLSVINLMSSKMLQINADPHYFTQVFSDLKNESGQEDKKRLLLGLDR
Summary of the method: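 Recombinant CDK5/p25 expressed in insect cells, used at 4 nM with histone H1 substrate (5Km) and ATP/33P-γ-ATP (2Km). Run in Tris-HCl pH 7.4 buffer with MgCl2 and DTT, 1% DMSO, for 30–90 min at room temperature. 3-fold dilutions from 10 to 0.0015 μM. Product captured on streptavidin SPA beads and counted.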

[11] = target: Glycogen synthase kinase-3 beta (Homo sapiens, UniProt P49841); assay: Inhibition of Glycogen synthase kinase-3 beta
Summary of the method: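 GSK-3β at 20 nM (in-house, insect cells), MBP substrate, 50 mM Hepes pH 7.5, 3 mM MgCl2, 3 mM MnCl2, 1 mM DTT, 3 μM NaVO3. ATP/33P-γ-ATP 2Km, substrate 5Km, 1% DMSO. 3-fold dilutions from 10 μM, 30–90 min at room temperature. SPA.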

[12] = target: Inhibitor of nuclear factor kappa-B kinase subunit beta (Homo sapiens, UniProt O14920); assay: Inhibition of I-kappa-B-kinase beta activity
Chain of Inhibitor of nuclear factor kappa-B kinase subunit beta (O14920 whole entry): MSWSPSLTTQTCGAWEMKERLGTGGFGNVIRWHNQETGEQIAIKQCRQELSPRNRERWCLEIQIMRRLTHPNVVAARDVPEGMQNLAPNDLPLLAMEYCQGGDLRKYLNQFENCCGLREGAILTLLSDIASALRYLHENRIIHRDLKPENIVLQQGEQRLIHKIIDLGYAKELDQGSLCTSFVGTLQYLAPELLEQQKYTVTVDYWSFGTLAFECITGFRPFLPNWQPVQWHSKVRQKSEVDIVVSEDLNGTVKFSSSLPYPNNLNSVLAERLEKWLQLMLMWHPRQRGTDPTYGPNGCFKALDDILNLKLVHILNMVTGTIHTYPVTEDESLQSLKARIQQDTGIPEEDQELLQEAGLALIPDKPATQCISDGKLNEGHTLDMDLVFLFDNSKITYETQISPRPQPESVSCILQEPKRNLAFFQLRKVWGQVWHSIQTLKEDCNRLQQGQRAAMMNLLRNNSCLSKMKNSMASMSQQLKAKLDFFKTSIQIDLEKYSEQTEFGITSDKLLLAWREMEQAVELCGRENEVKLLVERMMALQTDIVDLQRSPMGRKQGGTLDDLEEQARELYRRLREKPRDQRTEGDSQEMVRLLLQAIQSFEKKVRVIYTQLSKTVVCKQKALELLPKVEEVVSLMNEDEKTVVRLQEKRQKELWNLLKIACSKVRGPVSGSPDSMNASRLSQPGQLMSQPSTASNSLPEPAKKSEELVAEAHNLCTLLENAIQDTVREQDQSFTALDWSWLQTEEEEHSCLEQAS
Summary of the method: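 ATP/33P-γ-ATP 2Km, substrate 5Km, 1% DMSO, 10–0.0015 μM compound, 30–90 min at room temperature. SPA detection.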

Insulin receptor = Insulin receptor (Homo sapiens, UniProt P06213); assay: Inhibition of IR kinase activity
Summary of the method: (§2)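 Radiometric kinase assay. Enzyme (0.7–100 nM) and substrate (5Km) incubated with ATP/33P-γ-ATP (2Km) and compound serially diluted 3-fold from 10 to 0.0015 μM, 1% DMSO, 30–90 min at room temperature. Product separated by SPA, Dowex or phosphocellulose filter, then counted.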

[13] = target: Mast/stem cell growth factor receptor Kit (Homo sapiens, UniProt P10721); assay: Inhibition of KIT kinase activity; summary of the method: as §2
Chain of Mast/stem cell growth factor receptor Kit (P10721 whole entry): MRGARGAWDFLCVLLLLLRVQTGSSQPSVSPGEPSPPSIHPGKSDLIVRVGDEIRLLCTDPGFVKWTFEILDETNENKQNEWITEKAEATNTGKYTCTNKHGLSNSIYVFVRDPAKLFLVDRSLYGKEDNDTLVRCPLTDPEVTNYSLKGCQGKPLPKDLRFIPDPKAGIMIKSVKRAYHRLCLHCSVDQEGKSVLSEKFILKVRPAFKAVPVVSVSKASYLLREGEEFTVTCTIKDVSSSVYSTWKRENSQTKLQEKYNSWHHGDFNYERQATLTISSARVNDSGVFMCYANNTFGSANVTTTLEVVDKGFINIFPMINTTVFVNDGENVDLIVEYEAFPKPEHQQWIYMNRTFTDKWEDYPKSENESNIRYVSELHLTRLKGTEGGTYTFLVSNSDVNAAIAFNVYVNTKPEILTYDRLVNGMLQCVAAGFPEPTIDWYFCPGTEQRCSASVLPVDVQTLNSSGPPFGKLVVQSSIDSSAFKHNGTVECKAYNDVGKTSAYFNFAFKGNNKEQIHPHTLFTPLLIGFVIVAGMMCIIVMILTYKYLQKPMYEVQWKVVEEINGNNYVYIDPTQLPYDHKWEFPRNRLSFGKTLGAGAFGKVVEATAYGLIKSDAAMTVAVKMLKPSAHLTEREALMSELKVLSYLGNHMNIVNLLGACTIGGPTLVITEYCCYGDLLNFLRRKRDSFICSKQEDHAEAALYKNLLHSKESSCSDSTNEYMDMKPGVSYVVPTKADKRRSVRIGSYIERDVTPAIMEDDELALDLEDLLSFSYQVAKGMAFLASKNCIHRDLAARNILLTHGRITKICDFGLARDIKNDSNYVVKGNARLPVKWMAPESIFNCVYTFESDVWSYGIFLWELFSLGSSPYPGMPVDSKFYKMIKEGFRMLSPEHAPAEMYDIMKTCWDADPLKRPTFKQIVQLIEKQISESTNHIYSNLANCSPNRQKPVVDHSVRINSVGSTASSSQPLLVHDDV

[14] = target: Mitogen-activated protein kinase 14 (Homo sapiens, UniProt Q16539); assay: Inhibition of Mitogen-activated protein kinase p38 alpha; summary of the method: as §2
[15] = target: Mitogen-activated protein kinase 1 (Homo sapiens, UniProt P28482); assay: Inhibition of Mitogen-activated protein kinase 1 activity
Summary of the method: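 ERK-2 at 3 nM (insect-cell recombinant) with MBP in Tris-HCl pH 7.4 10 mM, MgCl2 10 mM, DTT 7.4 mM. ATP/33P-γ-ATP 2Km, substrate 5Km, 1% DMSO, 10 to 0.0015 μM compound, 30–90 min at room temperature. Dowex resin (formate, pH 3) removed free ATP; supernatant counted.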

[16] = target: 3-phosphoinositide-dependent protein kinase 1 (Homo sapiens, UniProt O15530); assay: Inhibition of PDK1 kinase activity; summary of the method: as §2
[17] = target: Protein kinase C beta type (Homo sapiens, UniProt P05771); assay: Inhibition of Protein kinase C beta
Chain of Protein kinase C beta type (P05771 whole entry): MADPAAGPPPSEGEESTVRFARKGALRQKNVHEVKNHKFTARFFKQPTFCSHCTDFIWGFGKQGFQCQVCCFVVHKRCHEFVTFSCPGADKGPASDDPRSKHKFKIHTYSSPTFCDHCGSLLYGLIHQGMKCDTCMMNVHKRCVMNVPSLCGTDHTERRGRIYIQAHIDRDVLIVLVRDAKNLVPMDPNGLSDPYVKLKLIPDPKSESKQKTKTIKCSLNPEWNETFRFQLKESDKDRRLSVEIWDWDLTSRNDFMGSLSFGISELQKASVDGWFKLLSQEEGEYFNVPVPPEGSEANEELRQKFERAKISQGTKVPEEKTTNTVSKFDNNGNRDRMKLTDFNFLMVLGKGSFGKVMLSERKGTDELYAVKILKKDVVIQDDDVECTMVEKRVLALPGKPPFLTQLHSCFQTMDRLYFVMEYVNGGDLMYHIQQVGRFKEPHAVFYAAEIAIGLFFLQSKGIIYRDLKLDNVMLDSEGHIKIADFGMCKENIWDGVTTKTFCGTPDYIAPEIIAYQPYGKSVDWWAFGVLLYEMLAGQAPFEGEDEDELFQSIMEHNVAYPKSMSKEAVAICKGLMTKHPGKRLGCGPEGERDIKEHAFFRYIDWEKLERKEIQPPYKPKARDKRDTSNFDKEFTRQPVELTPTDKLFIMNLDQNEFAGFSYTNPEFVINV
Summary of the method: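 PKCβ was commercially sourced. It was used at 0.7–100 nM enzyme with substrate at 5Km and ATP/33P-γ-ATP at 2Km, 1% DMSO, and compound in 3-fold steps from 10 to 0.0015 μM, for 30–90 min at room temperature. Phosphorylated product was separated and counted. Four-parameter logistic IC50, mean of at least two experiments.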

[18] = target: Serine/threonine-protein kinase PLK1 (Homo sapiens, UniProt P53350); assay: Inhibition of PLK1 kinase; summary of the method: as §2
[19] = target: Inhibitor of nuclear factor kappa-B kinase subunit epsilon (Homo sapiens, UniProt Q14164); assay: Inhibition of IKKi (IKK epsilon) kinase activity; summary of the method: as §2
Chain of Inhibitor of nuclear factor kappa-B kinase subunit epsilon (Q14164 whole entry): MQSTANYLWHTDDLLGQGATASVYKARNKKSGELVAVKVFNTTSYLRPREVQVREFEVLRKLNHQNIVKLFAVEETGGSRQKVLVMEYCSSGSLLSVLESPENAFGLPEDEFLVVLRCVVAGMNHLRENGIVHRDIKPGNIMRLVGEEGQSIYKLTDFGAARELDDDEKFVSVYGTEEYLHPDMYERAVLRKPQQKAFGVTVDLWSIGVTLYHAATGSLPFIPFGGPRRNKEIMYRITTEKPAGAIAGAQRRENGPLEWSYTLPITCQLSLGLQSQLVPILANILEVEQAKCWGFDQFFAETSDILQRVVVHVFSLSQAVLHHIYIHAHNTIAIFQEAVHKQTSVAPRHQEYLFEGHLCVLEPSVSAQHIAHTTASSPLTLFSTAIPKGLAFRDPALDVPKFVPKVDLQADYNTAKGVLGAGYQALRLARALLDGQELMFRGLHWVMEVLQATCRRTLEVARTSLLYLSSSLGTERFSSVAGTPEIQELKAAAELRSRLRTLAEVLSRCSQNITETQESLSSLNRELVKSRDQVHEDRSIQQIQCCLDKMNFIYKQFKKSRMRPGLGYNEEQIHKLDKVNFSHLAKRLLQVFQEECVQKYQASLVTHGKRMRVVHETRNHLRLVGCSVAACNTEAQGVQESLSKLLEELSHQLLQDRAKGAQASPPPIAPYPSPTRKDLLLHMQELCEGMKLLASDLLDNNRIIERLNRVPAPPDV

[20] = target: Tyrosine-protein kinase ABL (Homo sapiens, UniProt P00519+P42684); assay: Inhibition of V-abl tyrosine kinase (ABL); type: protein assay
Summary of the method: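 ABL at 1.2 nM, recombinant from insect cells, with MBP in 50 mM Hepes pH 7.5, 3 mM MgCl2, 3 mM MnCl2, 1 mM DTT, 3 μM NaVO3. 2Km ATP/33P-γ-ATP, 5Km substrate, 1% DMSO. 3-fold series from 10 μM, 30–90 min at room temperature. SPA readout.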

[21] = target: Tyrosine-protein kinase Lck (Homo sapiens, UniProt P06239); assay: Inhibition of p56 lck tyrosine kinase; summary of the method: as §2
[22] = target: Serine/threonine-protein kinase PAK 4 (Homo sapiens, UniProt O96013); assay: Inhibition of PAK4 kinase; summary of the method: as §2
Chain of Serine/threonine-protein kinase PAK 4 (O96013 whole entry): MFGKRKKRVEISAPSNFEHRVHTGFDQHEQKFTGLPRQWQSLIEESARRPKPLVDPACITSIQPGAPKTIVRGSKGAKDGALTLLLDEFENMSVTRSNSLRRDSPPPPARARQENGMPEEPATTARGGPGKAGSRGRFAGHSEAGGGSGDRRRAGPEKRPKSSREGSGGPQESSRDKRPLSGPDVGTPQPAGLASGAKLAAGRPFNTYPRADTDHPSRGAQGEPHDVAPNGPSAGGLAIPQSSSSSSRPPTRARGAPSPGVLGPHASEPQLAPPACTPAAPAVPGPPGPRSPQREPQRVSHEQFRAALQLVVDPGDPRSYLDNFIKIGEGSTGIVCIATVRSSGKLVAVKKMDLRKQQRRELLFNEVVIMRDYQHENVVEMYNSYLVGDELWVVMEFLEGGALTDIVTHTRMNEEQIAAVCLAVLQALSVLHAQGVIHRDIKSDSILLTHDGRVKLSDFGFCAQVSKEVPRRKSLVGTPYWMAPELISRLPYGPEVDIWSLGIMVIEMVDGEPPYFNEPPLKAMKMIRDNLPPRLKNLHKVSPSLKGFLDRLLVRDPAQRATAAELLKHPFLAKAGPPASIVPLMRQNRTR

[23] = target: High affinity nerve growth factor receptor (Homo sapiens, UniProt P04629); assay: Inhibition of Trk A kinase activity; summary of the method: as §2
Rattus norvegicus [24] = assay: In vivo area under curve was determined for the compound after i.v. administration at a dose of 5 mg/kg in rats; type: ADME, organism-based; set-up: dose 5 mg/kg, route intravenous; conditions: iv; summary of the method: as §1
[25] = target: Hepatocyte growth factor receptor (Homo sapiens, UniProt P08581); assay: Inhibition of MET kinase activity; summary of the method: as §2
[26] = target: Aurora kinase A (Homo sapiens) (UniProt O14965); assay: Inhibition of Aurora kinase A
Chain of Aurora kinase A (Homo sapiens) (O14965 whole entry, looked up): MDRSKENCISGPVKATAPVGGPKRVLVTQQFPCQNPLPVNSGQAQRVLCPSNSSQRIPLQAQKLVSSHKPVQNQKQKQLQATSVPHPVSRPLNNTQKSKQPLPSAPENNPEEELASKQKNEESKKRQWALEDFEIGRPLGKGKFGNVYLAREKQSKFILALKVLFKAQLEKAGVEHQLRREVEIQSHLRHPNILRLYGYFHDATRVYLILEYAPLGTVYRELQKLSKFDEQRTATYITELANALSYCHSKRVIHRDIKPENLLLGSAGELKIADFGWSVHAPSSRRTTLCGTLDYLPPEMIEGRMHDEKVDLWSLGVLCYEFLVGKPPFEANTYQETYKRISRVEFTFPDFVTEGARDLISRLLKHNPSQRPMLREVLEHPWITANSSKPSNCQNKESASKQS

T max (Rattus norvegicus [1]): 1.39 h | clearance [2]: 13.5 mL/min/kg | AUC total (Rattus norvegicus [3]): 38.18 µM·h | Metabolic rate (Rattus norvegicus [4]): 27.8 mL/min/kg | Cmax (Rattus norvegicus [5]): 19.4 µM | Vd [6]: 1.06 L/kg | MRT [7]: 1.31 h | T1/2 (Rattus norvegicus [8]): 1 h | bioavailability [9]: 89.8% | IC50 (Casein kinase II): > 10 µM | IC50 [10]: 0.114 µM | IC50 [11]: 1.91 µM | IC50 [12]: > 10 µM | IC50 (Insulin receptor): > 10 µM | IC50 [13]: > 10 µM | IC50 [14]: > 10 µM | IC50 [15]: 4.6 µM | IC50 [16]: > 10 µM | IC50 [17]: > 10 µM | IC50 [18]: > 10 µM | IC50 [19]: > 10 µM | IC50 [20]: > 10 µM | IC50 [21]: > 10 µM | IC50 [22]: > 10 µM | IC50 [23]: > 10 µM | AUC total (Rattus norvegicus [24]): 21.24 µM·h | IC50 [25]: > 10 µM | IC50 [26]: > 10 µM
Structure (SMILES): O=C(Cc1ccc2ccccc2c1)Nc1cc(C2CC2)n[nH]1

— ChEMBL document CHEMBL1148336, “3-Aminopyrazole inhibitors of CDK2/cyclin A as antitumor agents. 1. Lead finding” (J Med Chem, 2004)
